Source: ChEMBL document CHEMBL1687823, “PA-824 exhibits time-dependent activity in a murine model of tuberculosis” (Antimicrob Agents Chemother, 2011)
In brackets after ≈: the same amount, converted by molar mass. Activity calls are given as the source filed them. No cut-off for these calls is given here.

Columns and labels:
[1] = test system: Mycobacterium tuberculosis; experiment: fT>MIC for >= 1 log reduction in CFU count in Mycobacterium tuberculosis H37Rv in using simulated dose of at 100 mg assessed as time during compound concentration exceeds MIC of 0.03125 ug/ml assuming 10% unbound compound concentration by one compartment human pharmacokinetic model; type: functional
Summary of the method: (§1)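 A one-compartment PK model was fitted to human data to get median parameters. It simulated steady-state total and free concentrations for 100, 200 or 400 mg once daily, assuming 5, 7, 10 or 15% unbound drug. Free T>MIC was computed against MICs of 0.03125–0.25 µg/ml and compared with the mouse-derived T>MIC target for 1-log10 kill.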

[2] = test system: Mycobacterium tuberculosis; experiment: fT>MIC for >= 1 log reduction in CFU count in Mycobacterium tuberculosis H37Rv in using simulated dose of at 100 mg assessed as time during compound concentration exceeds MIC of 0.25000 ug/ml assuming 10% unbound compound concentration by one compartment human pharmacokinetic model; type: functional; summary of the method: as §1
[3] = test system: Mycobacterium tuberculosis; experiment: fT>MIC for >= 1 log reduction in CFU count in Mycobacterium tuberculosis H37Rv in using simulated dose of at 100 mg assessed as time during compound concentration exceeds MIC of 0.06250 ug/ml assuming 5% unbound compound concentration by one compartment human pharmacokinetic model; type: functional; summary of the method: as §1
[4] = Tmax in BALB/c mouse up to 1456 mg/kg, po administered as single dose; type: ADME, organism-based; design: route oral; conditions: in vivo
Summary of the method: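 Uninfected 6-week female BALB/c mice received single oral gavage doses of 3–1,458 mg/kg as a cyclodextrin-micelle suspension. Three mice per time point were bled by cardiac puncture under isoflurane at 0.5–120 h. Serum levels were measured by validated HPLC-UV (standards 0.20–50 µg/ml).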

[5] = test system: Mycobacterium tuberculosis; experiment: Antitubercular activity against Mycobacterium tuberculosis H37Rv assessed as reduction in CFU count by agar proportion method; type: functional
Summary of the method: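 Agar proportion method on 7H11 agar with 10% OADC containing 2-fold drug dilutions (0.007–2.0 µg/ml). Plates inoculated with serial 100-fold dilutions of log-phase H37Rv broth culture (~10^8 CFU/ml). Drug-free and isoniazid plates as controls. CFU counted after 21 days at 37°C, 5% CO2. MIC is the lowest concentration giving <1% of drug-free CFU.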

[6] = test system: Mycobacterium tuberculosis; experiment: fT>MIC for >= 1 log reduction in CFU count in Mycobacterium tuberculosis H37Rv in using simulated dose of at 400 mg assessed as time during compound concentration exceeds MIC of 0.06250 ug/ml assuming 7% unbound compound concentration by one compartment human pharmacokinetic model; type: functional
Summary of the method: (§2)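 Human steady-state simulation: one-compartment PK model fitted to patient data, chosen by AIC. Median PK parameters used to simulate total and free concentrations, assuming 5, 7, 10 or 15% unbound, for 100, 200 and 400 mg once daily. Free levels compared with MICs of 0.03125 to 0.25 µg/ml to give %T>MIC; T>MIC is the cumulative percentage of the dosing interval above MIC.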

[7] = test system: Mycobacterium tuberculosis; experiment: Antitubercular activity against Mycobacterium tuberculosis H37Rv infected in BALB/c mouse assessed as reduction in log10 CFU count at 96 mg/kg, po bid; type: functional
Summary of the method: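 Female 6-week BALB/c mice were aerosol-infected with log-phase H37Rv, aiming to implant ~3.5 log10 CFU. Treatment began 14 days later: gavage of cyclodextrin-micelle suspension for 24 consecutive days, total 0–4,608 mg/kg split into 3–48 equal doses, 3 mice per group. Lungs harvested 4 days after last dose and plated on selective OADC-7H11. CFU transformed as log10(x+1).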

[8] = test system: Mycobacterium tuberculosis; experiment: fT>MIC for >= 1 log reduction in CFU count in Mycobacterium tuberculosis H37Rv in using simulated dose of at 400 mg assessed as time during compound concentration exceeds MIC of 0.03125 ug/ml assuming 5% unbound compound concentration by one compartment human pharmacokinetic model; type: functional; summary of the method: as §1
[9] = test system: Mycobacterium tuberculosis; experiment: fT>MIC for >= 1 log reduction in CFU count in Mycobacterium tuberculosis H37Rv in using simulated dose of at 200 mg assessed as time during compound concentration exceeds MIC of 0.03125 ug/ml assuming 10% unbound compound concentration by one compartment human pharmacokinetic model; type: functional; summary of the method: as §1
[10] = test system: Mycobacterium tuberculosis; experiment: fT>MIC for >= 1 log reduction in CFU count in Mycobacterium tuberculosis H37Rv in using simulated dose of at 400 mg assessed as time during compound concentration exceeds MIC of 0.06250 ug/ml assuming 15% unbound compound concentration by one compartment human pharmacokinetic model; type: functional; summary of the method: as §1
[11] = test system: Mycobacterium tuberculosis; experiment: fT>MIC for >= 1 log reduction in CFU count in Mycobacterium tuberculosis H37Rv in using simulated dose of at 200 mg assessed as time during compound concentration exceeds MIC of 0.06250 ug/ml assuming 15% unbound compound concentration by one compartment human pharmacokinetic model; type: functional; summary of the method: as §1
[12] = test system: Mycobacterium tuberculosis; experiment: fT>MIC for >= 1 log reduction in CFU count in Mycobacterium tuberculosis H37Rv in using simulated dose of at 400 mg assessed as time during compound concentration exceeds MIC of 0.25000 ug/ml assuming 15% unbound compound concentration by one compartment human pharmacokinetic model; type: functional; summary of the method: as §2
[13] = test system: Mycobacterium tuberculosis; experiment: fT>MIC for >= 1 log reduction in CFU count in Mycobacterium tuberculosis H37Rv in using simulated dose of at 100 mg assessed as time during compound concentration exceeds MIC of 0.12500 ug/ml assuming 7% unbound compound concentration by one compartment human pharmacokinetic model; type: functional; summary of the method: as §1
[14] = test system: Mycobacterium tuberculosis; experiment: fT>MIC for >= 1 log reduction in CFU count in Mycobacterium tuberculosis H37Rv in using simulated dose of at 200 mg assessed as time during compound concentration exceeds MIC of 0.12500 ug/ml assuming 7% unbound compound concentration by one compartment human pharmacokinetic model; type: functional; summary of the method: as §1
[15] = test system: Mycobacterium tuberculosis; experiment: fT>MIC for >= 1 log reduction in CFU count in Mycobacterium tuberculosis H37Rv in using simulated dose of at 100 mg assessed as time during compound concentration exceeds MIC of 0.12500 ug/ml assuming 10% unbound compound concentration by one compartment human pharmacokinetic model; type: functional; summary of the method: as §1
[16] = test system: Mycobacterium tuberculosis; experiment: fT>MIC for >= 1 log reduction in CFU count in Mycobacterium tuberculosis H37Rv in using simulated dose of at 100 mg assessed as time during compound concentration exceeds MIC of 0.06250 ug/ml assuming 15% unbound compound concentration by one compartment human pharmacokinetic model; type: functional; summary of the method: as §1
[17] = test system: Mycobacterium tuberculosis; experiment: fT>MIC for >= 1 log reduction in CFU count in Mycobacterium tuberculosis H37Rv in using simulated dose of at 200 mg assessed as time during compound concentration exceeds MIC of 0.06250 ug/ml assuming 7% unbound compound concentration by one compartment human pharmacokinetic model; type: functional; summary of the method: as §1
[18] = test system: Mycobacterium tuberculosis; experiment: fT>MIC for >= 1 log reduction in CFU count in Mycobacterium tuberculosis H37Rv in using simulated dose of at 100 mg assessed as time during compound concentration exceeds MIC of 0.12500 ug/ml assuming 5% unbound compound concentration by one compartment human pharmacokinetic model; type: functional; summary of the method: as §1
[19] = test system: Mycobacterium tuberculosis; experiment: Antimicrobial activity against Mycobacterium tuberculosis H37Rv infected in BALB/c mouse assessed as bacteriostatic effect at 12.5 mg/kg, po administered as single dose; type: functional, organism-based; design: dose 12.5 mg/kg

O=[N+]([O-])c1cn2c(n1)OC[C@@H](OCc1ccc(OC(F)(F)F)cc1)C2 [PRETOMANID]
fT>MIC [1]: 100%
fT>MIC [2]: 0%
fT>MIC [3]: 0%
Tmax [4]: 4 h
MIC [5]: 0.06 µg/mL (≈ 0.167 µM)
fT>MIC [6]: 100%
log10cfu [7]: 2.4
fT>MIC [8]: 100%
fT>MIC [9]: 100%
fT>MIC [10]: 100%
fT>MIC [11]: 100%
fT>MIC [12]: 67%
fT>MIC [13]: 0%
fT>MIC [14]: 4%
fT>MIC [15]: 0%
fT>MIC [16]: 67%
fT>MIC [17]: 67%
fT>MIC [18]: 0%
Activity [19]: Active
